According to ChEMBL document CHEMBL5647699, “Discovery of a chemical probe for PRDM9” (Nat Commun, 2019):
Active and inactive are the calls of the source. The calls are words filed in the database; no cut-off is given here.

Legend:
[1] = biological target: Histone-lysine N-methyltransferase PRDM9 (Homo sapiens) (UniProt Q9NQV7); assay: Binding affinity to PRDM9 (unknown origin) assessed as thermal stability by measuring change in melting temperature at 250 uM by SYPRO orange dye based differential scanning fluorimetry
Sequence of Histone-lysine N-methyltransferase PRDM9 (Homo sapiens) (Q9NQV7 whole entry, the tested form may be a part): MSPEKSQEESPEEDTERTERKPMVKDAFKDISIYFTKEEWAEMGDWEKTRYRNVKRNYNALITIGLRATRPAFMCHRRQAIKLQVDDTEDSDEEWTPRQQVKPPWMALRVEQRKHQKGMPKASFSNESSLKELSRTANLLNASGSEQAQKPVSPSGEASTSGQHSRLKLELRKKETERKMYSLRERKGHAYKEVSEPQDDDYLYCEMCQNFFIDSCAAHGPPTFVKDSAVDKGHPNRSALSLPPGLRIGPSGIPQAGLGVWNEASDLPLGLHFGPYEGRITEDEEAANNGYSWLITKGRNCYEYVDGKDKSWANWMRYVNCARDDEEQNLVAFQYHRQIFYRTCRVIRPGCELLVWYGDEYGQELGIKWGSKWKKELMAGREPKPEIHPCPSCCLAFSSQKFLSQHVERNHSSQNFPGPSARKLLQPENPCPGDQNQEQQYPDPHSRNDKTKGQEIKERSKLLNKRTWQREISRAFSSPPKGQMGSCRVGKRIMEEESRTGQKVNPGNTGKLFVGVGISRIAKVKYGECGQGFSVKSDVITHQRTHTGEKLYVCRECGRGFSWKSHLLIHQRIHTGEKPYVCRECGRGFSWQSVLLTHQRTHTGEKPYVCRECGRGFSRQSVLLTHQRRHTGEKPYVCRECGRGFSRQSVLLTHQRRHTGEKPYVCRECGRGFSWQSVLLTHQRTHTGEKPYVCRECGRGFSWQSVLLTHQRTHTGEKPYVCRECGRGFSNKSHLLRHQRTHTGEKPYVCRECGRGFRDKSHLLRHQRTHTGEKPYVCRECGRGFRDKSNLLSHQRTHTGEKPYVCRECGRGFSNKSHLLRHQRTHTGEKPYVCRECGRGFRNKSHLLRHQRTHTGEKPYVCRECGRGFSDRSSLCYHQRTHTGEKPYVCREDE
In short: (§1)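 DSF with 250 μM compound; proteins at 0.02 mg mL⁻¹ final in 0.1 M HEPES pH 7.5, 150 mM NaCl with 2 mM SAM; ΔTm (Tm ligand − Tm apo) above 2 °C taken as binding.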

[2] = biological target: Histone-lysine N-methyltransferase PRDM7 (Homo sapiens) (UniProt Q9NQW5); assay: Binding affinity to PRDM7 (unknown origin) assessed as thermal stability by measuring change in melting temperature at 250 uM by SYPRO orange dye based differential scanning fluorimetry; in short: as §1
Sequence of Histone-lysine N-methyltransferase PRDM7 (Homo sapiens) (Q9NQW5 whole entry): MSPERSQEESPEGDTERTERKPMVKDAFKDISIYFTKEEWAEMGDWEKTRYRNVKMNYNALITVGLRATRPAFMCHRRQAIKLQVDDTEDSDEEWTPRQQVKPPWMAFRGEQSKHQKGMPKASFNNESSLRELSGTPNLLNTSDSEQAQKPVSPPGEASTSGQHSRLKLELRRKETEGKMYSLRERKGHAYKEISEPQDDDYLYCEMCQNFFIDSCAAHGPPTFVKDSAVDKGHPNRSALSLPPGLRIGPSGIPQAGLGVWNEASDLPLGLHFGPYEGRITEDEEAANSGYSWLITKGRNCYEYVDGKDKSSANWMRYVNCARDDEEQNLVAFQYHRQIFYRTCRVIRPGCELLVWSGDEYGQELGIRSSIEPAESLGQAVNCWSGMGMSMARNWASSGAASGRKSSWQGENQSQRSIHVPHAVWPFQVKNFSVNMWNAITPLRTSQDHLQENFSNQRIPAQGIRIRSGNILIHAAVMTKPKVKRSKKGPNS

[3] = biological target: Histone-lysine N-methyltransferase PRDM9 (Homo sapiens) (UniProt Q9NQV7); assay: Inhibition of PRDM9 (unknown origin) at 1 to 10 uM; settings: dose 1-10 µM
[4] = biological target: Mu-type opioid receptor (Homo sapiens) (UniProt P35372); assay: Agonist activity at MOR receptor (unknown origin) by Glo Sensor assay; assay type: functional
Sequence of Mu-type opioid receptor (Homo sapiens) (P35372 whole entry): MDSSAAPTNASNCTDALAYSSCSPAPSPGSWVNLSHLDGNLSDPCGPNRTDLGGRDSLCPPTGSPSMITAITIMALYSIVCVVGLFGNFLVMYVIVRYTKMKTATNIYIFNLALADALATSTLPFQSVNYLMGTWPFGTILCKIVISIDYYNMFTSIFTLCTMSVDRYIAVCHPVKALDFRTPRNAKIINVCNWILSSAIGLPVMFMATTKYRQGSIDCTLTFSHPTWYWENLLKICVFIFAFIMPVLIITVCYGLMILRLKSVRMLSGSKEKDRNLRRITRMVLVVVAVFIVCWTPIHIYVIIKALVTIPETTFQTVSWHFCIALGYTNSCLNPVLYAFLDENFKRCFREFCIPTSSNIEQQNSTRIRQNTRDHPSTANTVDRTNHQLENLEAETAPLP

[5] = biological target: Alpha-2B adrenergic receptor (Homo sapiens) (UniProt P18089); assay: Agonist activity at adrenergic alpha 2b receptor (unknown origin) by Glo Sensor assay; assay type: functional
Sequence of Alpha-2B adrenergic receptor (Homo sapiens) (P18089 whole entry): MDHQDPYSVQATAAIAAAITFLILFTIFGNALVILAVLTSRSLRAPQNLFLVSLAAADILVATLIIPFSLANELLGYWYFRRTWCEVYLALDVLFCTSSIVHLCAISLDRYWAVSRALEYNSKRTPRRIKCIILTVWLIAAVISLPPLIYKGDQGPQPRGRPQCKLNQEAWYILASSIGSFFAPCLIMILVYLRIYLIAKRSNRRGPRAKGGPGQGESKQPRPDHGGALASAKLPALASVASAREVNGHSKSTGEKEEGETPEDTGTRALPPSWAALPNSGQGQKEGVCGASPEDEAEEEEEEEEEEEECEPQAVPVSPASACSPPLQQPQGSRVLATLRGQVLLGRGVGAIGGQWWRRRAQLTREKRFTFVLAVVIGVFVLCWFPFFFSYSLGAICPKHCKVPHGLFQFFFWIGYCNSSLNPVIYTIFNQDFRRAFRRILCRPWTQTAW

[6] = biological target: Muscarinic acetylcholine receptor M2 (Homo sapiens) (UniProt P08172); assay: Agonist activity at muscarinic M2 receptor (unknown origin) by Glo Sensor assay; assay type: functional
Sequence of Muscarinic acetylcholine receptor M2 (Homo sapiens) (P08172 whole entry): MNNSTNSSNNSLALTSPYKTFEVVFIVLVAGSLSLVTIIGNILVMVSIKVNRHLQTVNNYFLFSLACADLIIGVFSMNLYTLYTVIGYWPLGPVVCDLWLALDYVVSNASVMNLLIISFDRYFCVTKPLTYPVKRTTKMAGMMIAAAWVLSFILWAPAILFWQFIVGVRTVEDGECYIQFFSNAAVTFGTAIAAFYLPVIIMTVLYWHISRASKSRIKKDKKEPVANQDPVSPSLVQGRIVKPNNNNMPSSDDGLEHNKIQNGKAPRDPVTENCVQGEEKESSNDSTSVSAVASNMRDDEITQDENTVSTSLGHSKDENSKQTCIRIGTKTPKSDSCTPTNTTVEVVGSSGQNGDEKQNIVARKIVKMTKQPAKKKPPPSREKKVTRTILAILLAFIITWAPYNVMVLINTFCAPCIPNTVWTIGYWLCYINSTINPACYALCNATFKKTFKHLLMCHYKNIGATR

[7] = biological target: Histamine H3 receptor (Homo sapiens) (UniProt Q9Y5N1); assay: Agonist activity at Histamine H3 (unknown origin) by Glo Sensor assay; assay type: functional
Sequence of Histamine H3 receptor (Homo sapiens) (Q9Y5N1 whole entry): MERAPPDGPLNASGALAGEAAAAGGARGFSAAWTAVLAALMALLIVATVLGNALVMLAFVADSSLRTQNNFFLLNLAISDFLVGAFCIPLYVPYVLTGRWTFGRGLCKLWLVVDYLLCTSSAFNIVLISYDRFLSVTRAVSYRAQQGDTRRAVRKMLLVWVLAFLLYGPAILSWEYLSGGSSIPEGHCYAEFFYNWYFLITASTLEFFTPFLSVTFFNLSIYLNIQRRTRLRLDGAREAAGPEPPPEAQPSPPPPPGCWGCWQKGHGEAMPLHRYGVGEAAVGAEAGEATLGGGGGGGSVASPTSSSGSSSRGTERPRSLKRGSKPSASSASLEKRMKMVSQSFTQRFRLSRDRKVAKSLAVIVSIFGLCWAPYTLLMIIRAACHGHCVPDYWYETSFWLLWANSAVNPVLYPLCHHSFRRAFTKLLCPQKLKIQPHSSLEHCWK

[8] = biological target: Mu-type opioid receptor (Homo sapiens) (UniProt P35372); assay: Antagonist activity against MOR receptor (unknown origin) by Glo Sensor assay; assay type: functional
[9] = biological target: Alpha-2B adrenergic receptor (Homo sapiens) (UniProt P18089); assay: Antagonist activity against adrenergic alpha 2b receptor (unknown origin) by Glo Sensor assay; assay type: functional
[10] = biological target: Muscarinic acetylcholine receptor M2 (Homo sapiens) (UniProt P08172); assay: Antagonist activity against muscarinic M2 receptor (unknown origin) by Glo Sensor assay; assay type: functional
[11] = biological target: Histone-lysine N-methyltransferase PRDM9 (Homo sapiens) (UniProt Q9NQV7); assay: Inhibition of PRDM9 (unknown origin) in presence of SAH
[12] = biological target: Histone-lysine N-methyltransferase PRDM9 (Homo sapiens) (UniProt Q9NQV7); assay: Binding affinity to PRDM9 (unknown origin) (195 to 415 residues) at 20 uM measured at 60 to 120 secs in presence of SAH by surface plasmon resonance assay; settings: time 60-120 sec
[13] = biological target: Histone-lysine N-methyltransferase PRDM9 (Homo sapiens) (UniProt Q9NQV7); assay: Inhibition of FLAG tagged PRDM9 transfected in HEK293T cells assessed as reduction in trimethylation of ectopic H3K4 measured after 20 hrs by Western blot analysis; assay type: cell-based; settings: dose <= 10.0 µM
[14] = biological target: Histone-lysine N-methyltransferase PRDM9 (Homo sapiens) (UniProt Q9NQV7); assay: Inhibition of FLAG tagged PRDM9 transfected in HEK293T cells assessed as reduction in trimethylation of endogenous H3K4 measured after 20 hrs by Western blot analysis; assay type: cell-based; settings: dose <= 10.0 µM
[15] = test system: SK-MM-2; assay: Cytotoxicity against human SK-MM-2 cells at upto 30 uM measured for 3 to 6 days by celltiter glo assay; assay type: functional, cell-based; settings: time 3-6 day
[16] = test system: HEK-293T; assay: Cytotoxicity against HEK293T cells at 3 uM measured after 24 hrs by IncuCyte zoom live-cell imaging analysis; assay type: toxicity, cell-based; settings: human
In short: (§2)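 HEK293T cells seeded, treated next day with compound for 1 day; cell number counted by live-cell imaging after Vybrant DyeCycle Green staining; mean ± sd, n = 3.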

[17] = test system: HEK-293T; assay: Cytotoxicity against HEK293T cells at 10 uM measured after 24 hrs by IncuCyte zoom live-cell imaging analysis; assay type: toxicity, cell-based; settings: human; in short: as §2
[18] = test system: HEK-293T; assay: Cytotoxicity against HEK293T cells at 3 uM measured after 4 days by IncuCyte zoom live-cell imaging analysis; assay type: toxicity, cell-based; settings: human, 96 h, time 4 day
[19] = test system: HEK-293T; assay: Cytotoxicity against HEK293T cells at 10 uM measured after 4 days by IncuCyte zoom live-cell imaging analysis; assay type: toxicity, cell-based; settings: human, 96 h, time 4 day
[20] = biological target: Histone-lysine N-methyltransferase PRDM9 (Homo sapiens) (UniProt Q9NQV7); assay: Inhibition of FLAG tagged PRDM9 transfected in human MCF7 cells cotransfected with H3-GFP assessed as inhibition of trimethylation H3K4 at upto 10 uM measured after 20 hrs by Western blot analysis; assay type: cell-based
[21] = test system: MCF7; assay: Cytotoxicity against human MCF7 cells assessed as reduction in cell viability at 10 uM measured on day 5 by IncuCyte zoom live-cell imaging analysis; assay type: functional, cell-based; settings: time 5.0 day
In short: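 MCF7 cells seeded, treated next day with 10 μM compound in a 5-day proliferation assay; cell number counted by live-cell imaging after Vybrant DyeCycle Green staining.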

[22] = test system: RPMI-8226; assay: Cytotoxicity against human RPMI-8226 cells at upto 30 uM measured for 3 to 6 days by celltiter glo assay; assay type: functional, cell-based; settings: time 3-6 day
[23] = test system: CAL-85-1; assay: Cytotoxicity against human CAL-85-1 cells at upto 30 uM measured for 3 to 6 days by celltiter glo assay; assay type: functional, cell-based; settings: time 3-6 day
[24] = test system: HCC1806; assay: Cytotoxicity against human HCC1806 cells at upto 30 uM measured for 3 to 6 days by celltiter glo assay; assay type: functional, cell-based; settings: time 3-6 day
[25] = test system: MDA-MB-436; assay: Cytotoxicity against human MDA-MB-436 cells at upto 30 uM measured for 3 to 6 days by celltiter glo assay; assay type: functional, cell-based; settings: time 3-6 day
[26] = test system: HCC1143; assay: Cytotoxicity against human HCC1143 cells at upto 30 uM measured for 3 to 6 days by celltiter glo assay; assay type: functional, cell-based; settings: time 3-6 day
[27] = test system: Histone-lysine N-methyltransferase PRDM9 (Homo sapiens), Q9NQV7 [UNDEFINED MUTATION]; assay: Inhibition of PRDM9 mutant (unknown origin) expressed in […] cells assessed as reduction in H3k4me3 expression at TSS region of endogenous chromatin at 2.5 to 10 uM measured after 48 hrs by ChIP qPCR analysis; assay type: cell-based; settings: HEK293T, dose 2.5-10 µM
Sequence of Histone-lysine N-methyltransferase PRDM9 (Homo sapiens), Q9NQV7 [UNDEFINED MUTATION] (Q9NQV7 whole entry, looked up, change not shown): as the sequence (Q9NQV7 whole entry, the tested form may be a part) above
In short: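 HEK293T cells transfected with empty vector, wild-type or catalytically dead PRDM9 and treated with 0.1% DMSO or compound for 48 h; formaldehyde fixed, sonicated chromatin (50 μg) immunoprecipitated with anti-H3K4me3 or anti-H3; qPCR at PRDM9-bound and control loci; mean ± s.d. of technical replicates, representative of two experiments.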

[28] = test system: Spermatocyte; assay: Induction of meiotic defect in wild type mouse spermatocyte assessed as non homologous synapsis by SYCP1/SYCP3 staining based immunofluorescence assay; assay type: functional, cell-based
[29] = test system: Spermatocyte; assay: Induction of meiotic defect in wild type mouse spermatocyte assessed as effect on paring of chromosomal homolog by SYCP1/SYCP3 staining based immunofluorescence assay; assay type: functional, cell-based

- ΔTm [1]: > 2 °C
- ΔTm [2]: > 2 °C
- inhibition [3]: Active
- Activity [4]: inactive
- Activity [5]: inactive
- Activity [6]: inactive
- Activity [7]: inactive
- Activity [8]: inactive
- Activity [9]: inactive
- Activity [10]: inactive
- inhibition [11]: inactive
- Activity [12]: inactive
- inhibition [13]: Dose-Dependent Effect
- inhibition [14]: Dose-Dependent Effect
- inhibition [20]: Active
- inhibition [27]: inactive
Structure (SMILES): COc1cc(OC)cc(-c2noc(N3CCN(C)C4(CCN(c5ccnc(C)c5)CC4)C3)n2)c1
- Activity [15]: inactive
- Activity [16]: Non-Toxic
- Activity [17]: Toxic
- Activity [18]: Non-Toxic
- Activity [19]: Toxic
- Activity [21]: inactive
- Activity [22]: inactive
- Activity [23]: inactive
- Activity [24]: inactive
- Activity [25]: inactive
- Activity [26]: inactive
- Activity [28]: Active
- Activity [29]: Active
